# Assay outcomes (PubChem BioAssay)
# hERG rescue: compounds protecting human hERG from proarrhythmic drug block | CHO-hERG, FluxOR thallium flux, dofetilide IC70 present | 310,000 tested, 0.51% active | activation (rescue from dofetilide block), less the hit threshold, % at 10 µM | Q12809 | AID 1511;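 active = activation above the mean of controls blocked by dofetilide plus 5 SD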;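 note: thallium influx through hERG after potassium depolarization seen as dye fluorescence rise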
# KCNK3 inh: human KCNK3 channel inhibition, primary screen; O14649; CHO-KCNK3 thallium flux, FluxOR fluorescence; hits give low values; B-score at 10 µM; 340,000 tested, 0.84% active;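 active = B-score under library mean minus 4 SD, starting fluorescence ratio at most library mean plus 5 SD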;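 note: more negative B-score means stronger inhibition of thallium flux through KCNK3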
# KCNQ1 inh: blocks the human KCNQ1 potassium channel | B-score at 10 µM | 310,000 tested, 1.3% active | CHO-K1 KCNQ1, FluxOR thallium flux fluorescence; hits give high values | P51787 | AID 2642;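 active = compounds whose thallium flux B-score, printed positive for inhibition, exceeds three library SD while starting fluorescence stays within three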;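 note: channel opened by potassium depolarization with thallium stimulus after 20 min compound exposure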
# KCNK9 inh: inhibitors of human KCNK9 two-pore domain potassium channel; Q9NPC2; HEK293 KCNK9, FluxOR thallium flux fluorescence; hits give low values; B-score at 10 µM; 310,000 tested, 1.2% active;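 active = ratio B-score over 3 SD below the library mean, with starting fluorescence within 5 SD of its mean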;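 note: negative B-score means less thallium flux so channel inhibition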
# KCC2 mod: KCC2 (human) Cl- transport modulation; AID 1456; KCC2 cells, thallium flux FluoZin-2 fluorescence; 190,000 tested, 2.2% active; Q9H2X9; B-score of Tl+ flux slope (higher = more flux/activation; lower = inhibition) at 10 µM;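 active = thallium flux slope and its plate-corrected score both differing from the plate sample mean at a set confidence after two filtering rounds, in either direction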;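 note: slope of fluorescence scaled to starting intensity during 10 to 20 s after thallium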
# KCNQ1 pot: potentiates or activates the human KCNQ1 potassium channel; P51787; CHO-K1 KCNQ1, thallium flux FluxOR fluorescence; hits give high values; 310,000 tested, 0.35% active; B-score at 10 µM;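 active = fluorescence ratio B-score, a plate-corrected score, at least three library SD, with initial intensity B-score within 5 SD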
#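 assay system = CHO-K1 cells stably expressing KCNQ1 | medium = assay buffer, equal DMSO in all wells | timing = 37 °C overnight plating, 90-min dark dye load, 20-min compound pretreatment | measured by = kinetic FluxOR thallium fluorescence, 10-s 1-Hz baseline, 110-s post-stimulus read | measure = fluorescence change relative to baseline, converted to B score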
# KCNK9 block conf: confirmation of human KCNK9 potassium channel inhibitors | shares compounds with KCNK9 inh | HEK293 KCNK9 cells, FluxOR thallium flux fluorescence | inhibition, % at 10 µM | 4,900 tested, 43% active | AID 492992;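 active = thallium signal inhibited by more than 5 SD of the compound-free buffer control wells, on both duplicate plates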;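 note: 0% = assay buffer control wells without compound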
# Kir21 sel: selectivity of KCNK9 modulators against mouse Kir2.1; Kir2.1 cells, FluxOR thallium flux fluorescence; 4,900 tested, 4% active; inhibition, % at 10 µM; shares compounds with KCNK9 inh;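 active = thallium signal drop more than 5 SD beyond the mean of the no-compound control wells, seen in both duplicate plates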;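 note: signal is fluorescence rise after thallium addition divided by baseline fluorescence; plate controls were assay buffer only for no effect and full block by chlorpromazine control for full effect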
# KCNK9 uninduced: second counter-screen for KCNK9 modulators: effect in non-induced cells; inhibition, % at 10 µM; 4,900 tested, 40% active; shares compounds with KCNK9 inh; non-induced KCNK9-HEK293, FluxOR thallium flux;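 active = thallium signal drop beyond 5 SD of the untreated control mean, on both duplicate plates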;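 note: plate controls were buffer only IC0 wells for no effect and SID17386958 at its maximal inhibitory level for full effect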
# An asterisk follows results filed as active; i = inactive; . = not tested or not shown. A selection: hits, their analogues and other compounds. The true share with any hit is near 4.1%.
SMILES,hERG rescue,KCNK3 inh,KCNQ1 inh,KCNK9 inh,KCC2 mod,KCNQ1 pot,KCNK9 block conf,Kir21 sel,KCNK9 uninduced
O=C(COc1coc(CN2CCc3ccccc32)cc1=O)Nc1cccc(F)c1,-11.6,i,i,i,.,i,.,.,.
Cc1cc(/C=N/NC(=O)C(=O)NCc2ccccn2)c(C)n1-c1ccccc1,-7.8,i,i,i,-1.42,i,.,.,.
O=C(c1cccs1)C1CCCN(Cc2nc(Cc3ccccc3F)no2)C1 (centres undefined),-9.7,i,i,i,-1.92,i,i,i,i
O=C(Cc1cn(Cc2cccc(Cl)c2)c2ccccc12)N1CCCCCC1,-10.8,i,i,-10.7*,-0.566,i,53.5%*,35.5%*,38.0%*
CC(C)[C@H](NS(=O)(=O)c1ccccc1F)C(=O)NC1CCCCC1,.,i,.,.,.,.,.,.,.
CCOC(=O)C1CCN(Cc2ccc(Cl)c(Cl)c2)CC1,-1.0,i,i,i,0.219,i,.,.,.
Cc1ccc(NC(=O)c2cc(C)n(-c3ccccc3)c2C)cc1,-12.6,i,i,i,-1.09,i,i,i,i
CCOC(=O)N1CCN(Cc2c(NC(=O)c3ccco3)sc(C)c2C)CC1,-4.2,i,i,i,0.414,i,.,.,.
Cc1ccccc1C1CCCN(Cc2nc(C3CC3)no2)C1 (centres undefined),-7.2,i,i,i,0.22,i,i,i,i
O=C(O)CNC(=O)c1ccc(NC(=O)/C(=C/c2ccccc2)NC(=O)c2ccccc2)cc1,-5.5,i,i,i,.,i,.,.,.
CC[C@@H](C)[C@H](CNC)NC[C@@H](Cc1cccc2ccccc12)NCCc1cccc(C(F)(F)F)c1,-42.0,i,9*,-9.04*,.,i,38.0%*,52.0%*,33.5%*
CC(C)(C)N(Cc1ccccc1)C(=O)c1cccs1,-2.1,i,i,i,.,i,.,.,.
CCC1(C)Cc2ccccc2-c2[nH]c(=S)[nH]c(=O)c21 (centres undefined),-8.2,i,i,i,.,i,.,.,.
COc1ccccc1N(CC(=O)NC1CCCCC1)C(=O)CNC(=O)c1cccs1,-2.3,i,i,i,.,i,.,.,.
CCOC(=O)C1CCN(CCCSc2ccc(C)cc2)CC1,-6.2,i,i,i,.,i,i,i,i
CCn1c(SCc2ccccc2Cl)nc2nc3c(cc2c1=O)CCCC3,-12.0,i,i,i,1.08,i,i,i,i
COc1ccc(C)cc1NC(=O)C(OC(=O)CNC(=O)c1ccc(Br)cc1)c1ccccc1 (centres undefined),-7.2,i,i,-10*,0.154,i,36.0%*,i,37.5%*
Cc1cc(Cl)cc2c(N=Nc3ccccc3C(=O)O)c(O)[nH]c12,-9.2,i,i,i,.,i,i,i,i
Cn1c(NCc2ccccc2Cl)nc2ccccc21,-9.1,i,i,i,.,i,.,.,.
Cc1ccc(C(=O)N2C(=S)C(c3ccc(F)cc3)=NC23CCN(C)CC3)cc1,-16.7,i,i,i,1.25,i,i,i,i
O=C(NCc1ccc(F)cc1)C1(S(=O)(=O)c2ccc(Cl)cc2)CC1,-7.1,i,i,i,.,i,.,.,.
COc1cc(/C=N/NC(=O)C(=O)/C=C2\NC3(CCCC3)Cc3ccccc32)ccc1O,-7.4,i,i,-11.4*,-0.00718,i,44.5%*,i,28.0%*
COC(=O)c1cc(NC(=O)c2cccc(C(F)(F)F)c2)c(=O)oc1C,-6.2,i,i,i,0.143,i,.,.,.
C/C(CC(=O)Nc1ccc(Cl)c(C(F)(F)F)c1)=N\NC(N)=S,-14.8,i,7*,i,0.559,i,i,i,i
Brc1ccc(-c2noc(COc3ccc4c(c3)CCC4)n2)o1,-17.6,i,i,i,-0.0523,i,i,i,i
SMILES,hERG rescue,KCNK3 inh,KCNQ1 inh,KCNK9 inh,KCC2 mod,KCNQ1 pot,KCNK9 block conf,Kir21 sel,KCNK9 uninduced
Cc1ccc(S(=O)(=O)Nc2ccccc2C(=O)Nc2nc(-c3ccc(F)cc3)cs2)cc1,-16.5,i,i,-10.1*,0.721,i,63.5%*,i,39.0%*
Cc1cc(C)c(OCC(=O)Nc2ccccc2N2CCOCC2)c(C)c1,-7.1,-10*,i,-10.2*,-1.28,i,i,i,48.5%*
COC(=O)C1=C(C)N(Cc2ccc(C)cc2)C(=O)/C1=C\c1ccc(O)c(OC)c1,-20.5,i,i,-8.92*,.,i,62.5%*,i,40.0%*
COc1ccc([N+](=O)[O-])cc1NC(=O)C(C)OC(=O)C1CCC1 (centres undefined),-14.9,i,i,i,.,i,.,.,.
CCC(c1ccccc1)c1nnc(NC(=O)c2ccco2)s1 (centres undefined),-10.3,i,i,-8.73*,1.24,i,i,i,i
O=C1c2[nH]nc(-c3ccccc3O)c2C(c2ccccc2)N1Cc1ccco1 (centres undefined),-11.4,i,i,i,0.243,i,.,.,.
Cc1c(/C=N/n2cnnc2)c2ccccc2n1CCOc1ccc(Cl)cc1,-12.4,i,i,-8.25*,.,i,i,i,i
O=C(Nc1cc(C(F)(F)F)ccc1Cl)c1ccncc1,-3.8,i,i,i,0.237,i,.,.,.
c1csc(-c2noc(COc3ccc4c(c3)CCCC4)n2)c1,-16.0,i,i,i,0.868,i,i,i,i
Cc1sc2ncnc(N3CCC(C(=O)N(C)CC(=O)Nc4ccccc4Cl)CC3)c2c1C,-22.1,i,i,i,.,i,.,.,.
Cc1ccc(CN2C(=O)C(Cc3ccccc3)Nc3ncnc(N4CCCCC4)c32)cc1 (centres undefined),-8.5,i,i,-13.7*,.,i,64.5%*,i,38.0%*
COCC(=O)N1CCC2CC1c1cc(Cl)ccc12 (centres undefined),.,i,.,.,.,.,.,.,.
Cc1ccc(S(=O)(=O)n2nc(OC(=O)c3c(F)cccc3Cl)cc2N)cc1,-2.7,i,i,-19.5*,.,i,61.0%*,i,36.5%*
